Experimental data from different studies.
Lines come from different studies, so protocols differ.
Read-out: enzyme activity
Mode: inhibitor
SRC: Proto-oncogene tyrosine-protein kinase Src (SRC, Homo sapiens, UniProt P12931)

Structure (SMILES) | target | method | tested at | remaining activity [%]
O=C(Nc1cnn(-c2csc(C(=O)NC3COC3)c2)c1)Nc1c(F)cccc1Cl | SRC | – | 5 µM | 98.4
Cc1ccc(C(=O)Nc2ccc(CN3CCN(C)CC3)c(C(F)(F)F)c2)cc1C#Cc1cnc2cccnn12 | SRC | – | 23.5 nM | 12
COc1cc(Nc2cnc(C#N)c(O[C@H](C)CN(C)C)n2)ncc1-c1cnn(C)c1 | SRC | radiometric | 10 µM | 72
Oc1cccc(-c2nc(N3CCOCC3)c3oc4ncccc4c3n2)c1 | SRC | – | 10 µM | 99
CC(C)(C)C(=O)c1sc(NC2CCCCC2)nc1N | SRC | – | 10 µM | 99
CC(C)(C)c1nc2c(s1)c1nc(N)ncc1c1ccc(NS(=O)(=O)c3c(F)cccc3F)c(F)c12 | SRC | radiometric | 1 µM | 89
Cc1sc(C(=O)NC2COC2)cc1-n1cc(NC(=O)Nc2c(F)cccc2Cl)cn1 | SRC | – | 10 µM | 96.6
Cc1ccc(NC(=O)c2ccc(C)c(C(F)(F)F)c2)cc1C#Cc1nn(C2CCC(O)CC2)c2ncnc(N)c12 (stereo not drawn) | Proto-oncogene tyrosine-protein kinase Src (SRC, Homo sapiens, UniProt P12931, T341M) | – | 10 µM | 20
Cn1c(=O)n(-c2ccc(C(C)(C)C#N)cc2)c2c3cc(-c4cnc5ccccc5c4)ccc3ncc21 | SRC | – | 10 µM | 121
Cc1[nH]c(/C=C2\C(=O)Nc3ccc(F)cc32)c(C)c1C(=O)N[C@H]1CCN(C(=O)N(C)C)C1 | SRC | – | 1 µM | 89
Nc1ncnc2occ(-c3ccc(NC(=O)Nc4cc(C(F)(F)F)ccc4F)cc3)c12 | SRC | – | 20 µM | 0.2
Nc1nc(NC2CCCCC2)sc1C(=O)c1ccccc1 | SRC | – | 10 µM | 99
